# Measurements pooled from the literature.
# Each line is one published result; the experiments were not run side by side.
# Observed: cell growth or viability
Compound,cell line,test,conditions,IC50
CC(C)[C@@H](C)NC(=O)c1cc(-c2cc3ccccc3n2C)cc(C(=O)NCCc2ccccn2)n1,JHH7,CCK-8,,25.3 µM
C=CC(C)(C)c1[nH]cnc1/C=C1/NC(=O)[C@H](C(C)C)NC1=O,NCI-H446,SRB,,2 µM
COc1cc(C2C3=C(COC3=O)N(CCO)c3cc4c(cc32)CCC4)cc(OC)c1OC (stereo not drawn),4T1,ATP luminescence,48 h,0.85 µM
CC(=O)c1ccc2cc(S(=O)(=O)Nc3ccc(F)cc3)ccc2c1,MDCK,neutral red,48 h,93.4 µM
Cc1ccc(S(=O)(=O)n2cc(/C=N/NC(=O)c3ccco3)c3ccccc32)cc1,MCF-10A,MTT,48 h,> 50 µM
COc1cc([C@@H]2c3cc4c(cc3[C@@H](O[C@@H]3O[C@@H]5CO[C@@H](C)O[C@H]5[C@H](O)[C@H]3O)[C@H]3COC(=O)[C@H]23)OCO4)cc(OC)c1O,K562,MTS,72 h,0.03 µM
Cc1ccc(S(=O)(=O)n2cc(/C=N/NC(=O)c3cccc(Cl)c3)c3ccccc32)cc1,MCF-10A,MTT,48 h,> 50 µM
NC(=S)N/N=C1\C(=O)N(CCn2ncc3c(=O)[nH]cnc32)c2ccc(Cl)cc21,BALB/3T3 clone A31,SRB,72 h,14.3 mg/L
FC(F)(F)c1cc(OCc2cc(-c3ccc(Cl)cc3Cl)no2)c2ccccc2n1,K562,MTS,72 h,> 100 µM
Cc1ccc(S(=O)(=O)n2cc(/C=N/NC(=O)c3ccccc3Br)c3ccccc32)cc1,MCF-10A,MTT,48 h,> 50 µM
CC(=O)O[C@@]12CO[C@@H]1C[C@H](O)[C@@]1(C)C(=O)[C@H](O)C3=C(C)[C@@H](OC(=O)[C@H](O)[C@@H](NC(=O)OC(C)(C)C)c4ccccc4)C[C@@](O)([C@@H](OC(=O)c4ccccc4)[C@H]21)C3(C)C,MCF-10A,MTT,48 h,> 100 µM
Nc1ccn([C@@H]2O[C@H](CO)[C@@H](O)C2(F)F)c(=O)n1,4T1,MTT,24 h,5.78 mg/L
Cc1ccc(S(=O)(=O)n2cc(/C=N/NC(=O)Cc3ccc(F)cc3F)c3ccccc32)cc1,MCF-10A,MTT,48 h,> 50 µM
CNC(=O)c1cc(Oc2ccc(NC(=O)Nc3ccc(Cl)c(C(F)(F)F)c3)cc2)ccn1,BALB/3T3 clone A31,SRB,72 h,0.42 mg/L
COc1cccc2c1C(=O)c1c(O)c3c(c(O)c1C2=O)C[C@@](O)(C(=O)CO)C[C@@H]3O[C@H]1C[C@H](N)[C@H](O)[C@H](C)O1,NCI-H446,SRB,,0.8 µM
CC(=O)c1ccc2cc(S(=O)(=O)Nc3ccccn3)ccc2c1,MDCK,neutral red,48 h,88.8 µM
CN1CCC(NC2CCc3[nH]c4c(C(N)=O)ccc(-c5ccccc5Cl)c4c3C2)CC1 (stereo not drawn),NCI-H446,,96 h,0.00802 µM
CC(=O)c1ccc2cc(S(=O)(=O)Nc3ccccc3)ccc2c1,MDCK,neutral red,48 h,90.9 µM
COC[C@H](NC(=O)c1ccn(S(C)(=O)=O)c1)C(=O)Nc1nc(-c2cccc(N3C[C@@H](C)O[C@@H](C)C3)n2)cs1,VCaP,ATP luminescence,7 days,0.0265 µM
NC(=O)c1cnc(NCCc2ccc(O)c(Cl)c2)nc1NCc1ccccc1,JHH7,CCK-8,48 h,1.29 µM
COc1ccc2c(c1)/C(=N/NC(N)=S)C(=O)N2CCn1ncc2c(=O)[nH]cnc21,BALB/3T3 clone A31,SRB,72 h,77.5 mg/L
